Rows were chosen to be rich in hits. Some 3% of all compounds tested hit in one or more screens of this group.
esBAF inh – Bmi1 luciferase reporter increase in mESCs, primary screen, esBAF inhibitor project, mouse ES cells, Bmi1 luciferase knock-in, single point. 350,000 tested, 2% active. 24 h; 100% = twice the neutral-well signal. reporter increase, % at 12.5 µM; in the data active = activation above about 40%; inconclusive = no clear call, values can overlap the other calls;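 note: 0% = median of the plate's neutral control wells and 100% = double that signal; a rise in the Bmi1 reporter signal indicates esBAF inhibition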
Wnt act – Wnt/beta-catenin pathway activators, primary screen, cell-based, plate reader, single point; Wnt/beta-catenin reporter cell assay, activator; activation, % at 9.35 µM; 300,000 tested, 1.2% active; AID 743398, 2014; in the data active = activation above about 30%, passing the limit was not always enough; inconclusive = no clear call, values can overlap the other calls;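 note: 0% = neutral control wells and 100% = positive control wells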
NSD2 inh – NSD2 histone methyltransferase inhibitors, primary screen, biochemical, AlphaScreen, single concentration, set 2; Histone-lysine N-methyltransferase NSD2 (Homo sapiens), O96028; NSD2 peptide methylation, 120 min; inhibition, % at 12.5 µM; 310,000 tested, 0.54% active; AID 743445, 2014; in the data active = inhibition above about 50%
MITF act – activators of MITF-driven TRPM1 promoter reporter, primary screen, cell-based, SK-MEL-5, luciferase, single point | 300,000 tested, 0.75% active | SK-MEL-5 TRPM1-promoter luciferase, 24 h; % of positive control, neutral wells = 0 | activation, % at 12.5 µM;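 active = mean activation of at least 80% with every replicate also reaching 80%; inconclusive = mean reaches 80% but some replicate falls short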;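 note: 0% = neutral control wells and 100% = parthenolide positive control wells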
CASP6 VEID inh – human caspase-6 inhibitors, primary screen, biochemical, VEID-R110 fluorescence, single point, set 2; purified caspase-6, Z-VEID-R110 cleavage fluorescence; inhibition, % at 12.5 µM; 350,000 tested, 0.53% active;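 active = mean inhibition across replicates at least about 35%, with every replicate also reaching that limit, limit read from the data; inconclusive = only one of the two criteria met; inactive = neither criterion met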;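 note: 0% = median of neutral control wells and 100% = no fluorescence left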
Target sequence (P55212 24-179 limits assumed): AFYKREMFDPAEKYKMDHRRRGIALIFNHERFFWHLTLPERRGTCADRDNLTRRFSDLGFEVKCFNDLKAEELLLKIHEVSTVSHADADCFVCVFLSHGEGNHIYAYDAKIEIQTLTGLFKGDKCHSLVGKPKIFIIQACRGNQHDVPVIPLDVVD
Target sequence (P55212 194-293 limits assumed): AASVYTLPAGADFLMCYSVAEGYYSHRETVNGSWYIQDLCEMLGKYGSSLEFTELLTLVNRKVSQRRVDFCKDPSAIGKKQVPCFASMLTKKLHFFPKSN
XiGFP reactiv – activators of inactive X chromosome reactivation, primary screen, imaging, XiGFP fibroblasts, GFP high-content imaging, set 2. 360,000 tested, 0.055% active. AID 743238, 2013. XiGFP mouse fibroblasts, % GFP-positive cells imaging, 3 d; cells co-treated with 5-aza-dC sensitizer; scaled so ellipticine positive control = 100%. activation, % at 7.58 µM;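 active = mean normalized replicate activation at least 10% and every replicate at or above 10%; inconclusive = only one of the two criteria met; inactive = mean below 10% and not all replicates reach 10%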;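 note: 0% = median of on-plate neutral control wells and 100% = ellipticine 6 µM median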
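System: 68-5-11 XiGFP fibroblast line; Timing: 3 days compound exposure; Compound dosing: one concentration, pinned; Benchmarks: positive control ellipticine, 6 µM final; Buffer or medium: DMEM containing 5-aza-dC.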
An asterisk follows results filed as active.

Results for COc1ccc(NC(=O)N(C)C[C@@H]2Oc3ccc(NS(=O)(=O)c4ccc(Cl)cc4)cc3C(=O)N([C@@H](C)CO)C[C@@H]2C)cc1 ?
esBAF inh: -2.0; CASP6 VEID inh: -0.9; XiGFP reactiv: -0.4

What do the screens show for `S=c1nc(-c2ccccc2)oc2c1CCCC2`?
Wnt act: 73.9*; NSD2 inh: 10.1; MITF act: 55.7

How did COc1ccccc1N1C(=O)C(Cl)=C(Nc2ccccc2O)C1=O do in these assays?
Wnt act: 6.4; NSD2 inh: 5.0; MITF act: 6.8; XiGFP reactiv: 0.3

Results for CC(=O)Nc1ccc(CNc2nc(NC(C)C)nc3cc(-c4ccccc4)sc23)cc1 ?
esBAF inh: 21.0; Wnt act: -2.7; NSD2 inh: 5.3; CASP6 VEID inh: -5.5; XiGFP reactiv: 0.6

Results for NC(=O)c1ccsc1NC(=O)c1ccc(S(=O)(=O)N2CCCCC2)cc1 ?
esBAF inh: 99.7*; Wnt act: 10.5; CASP6 VEID inh: -1.3; XiGFP reactiv: 1.1

How did COc1ccc(C(=O)O/N=C(\N)c2ccccn2)cc1 do in these assays?
esBAF inh: -71.0; Wnt act: -0.3; NSD2 inh: 11.4; MITF act: -79.6; XiGFP reactiv: 0.1

Results for CN(C)c1ccc2c(c1)[C@@H]1C[C@@H](CC(=O)N3CCOCC3)O[C@@H](CO)[C@@H]1O2 ?
esBAF inh: -4.8; CASP6 VEID inh: 54.7*; XiGFP reactiv: 0.1

How did O=C(Oc1cccc(/C=N/NC(=O)c2ccccn2)c1)c1ccc([N+](=O)[O-])cc1 do in these assays?
esBAF inh: -35.5; Wnt act: 33.7*; NSD2 inh: -0.2; MITF act: 38.4; CASP6 VEID inh: 0.9; XiGFP reactiv: 0.0

Results for Cn1c(N)c(C(=O)N/N=C/c2ccccc2)sc1=S ?
Wnt act: -1.5; NSD2 inh: 1.0; CASP6 VEID inh: -0.9; XiGFP reactiv: 1.1

Results for CN(C)CC(=O)N1[C@H](C(=O)NCc2ccccc2F)[C@@H](CO)[C@@H]2Cn3c(cccc3=O)[C@@H]21 ?
CASP6 VEID inh: 0.1; XiGFP reactiv: 0.0

What do the screens show for `Cn1cccc1-c1nc2ccc([N+](=O)[O-])cc2[nH]1`?
esBAF inh: inconclusive; Wnt act: 14.4; NSD2 inh: 22.3; MITF act: 99.5*; CASP6 VEID inh: 2.2; XiGFP reactiv: 0.0

How did OC(c1cccc(Cl)c1)c1ncc(-c2ccc3ccccc3c2)[nH]1 (stereo not drawn) do in these assays?
esBAF inh: 25.6; Wnt act: -2.7; NSD2 inh: 1.4; CASP6 VEID inh: 3.7; XiGFP reactiv: 0.1

Results for O=C(NC12CC3CC(CC(C3)C1)C2)c1ccc(-c2ccccc2Cl)o1 ?
esBAF inh: 44.8*; Wnt act: 3.9; NSD2 inh: -2.8; MITF act: 21.1

How did CCCNC(=O)C[C@@H]1C[C@H]2c3cc(NC(=O)Cc4ccncc4)ccc3O[C@H]2[C@H](CO)O1 do in these assays?
esBAF inh: 6.6; XiGFP reactiv: 0.1

What do the screens show for `O=C(Nc1ncccc1O)c1cc2ccccc2o1`?
esBAF inh: -37.4; Wnt act: 55.4*; NSD2 inh: 5.4; MITF act: 16.0; CASP6 VEID inh: 9.1; XiGFP reactiv: 0.1

Results for O=C(C1CC1)N1C[C@@H]2[C@H](c3ccccc31)[C@@H](CO)N2C(=O)c1cccc(F)c1 ?
esBAF inh: -1.7; CASP6 VEID inh: 0.2; XiGFP reactiv: 0.2

What do the screens show for `Cc1cccc(-c2nc3ccccc3c(=O)[nH]2)c1`?
esBAF inh: 7.9; Wnt act: 25.7; NSD2 inh: 15.8; MITF act: 96.8*; CASP6 VEID inh: 1.0; XiGFP reactiv: 0.0

Results for CC(=O)Nc1cc(C(=O)c2ccccc2)ccc1N1CCOCC1 ?
esBAF inh: 7.9; NSD2 inh: -7.3

How did CCNC(=O)C[C@@H]1CC[C@@H]2[C@H](COC[C@@H](O)CN2C(=O)c2cc(Cl)cc(Cl)c2)O1 do in these assays?
esBAF inh: 17.5; XiGFP reactiv: 0.3

How did COC(C(=O)Nc1ccnn1C1CCN(C(=O)c2ccc(C=O)cc2)CC1)c1ccccc1 (stereo not drawn) do in these assays?
esBAF inh: 1.0; Wnt act: -2.9; NSD2 inh: -1.6; MITF act: 9.5; CASP6 VEID inh: -1.0; XiGFP reactiv: 0.2

Results for O=c1[nH]c2ccccc2nc1/C=C/c1ccccc1 ?
Wnt act: inconclusive; NSD2 inh: -4.9; MITF act: 40.3; CASP6 VEID inh: 2.6; XiGFP reactiv: 1.2

What do the screens show for `O=C(O)c1ccc2c(c1)C(=O)N(CCC1=CCCCC1)C2=O`?
esBAF inh: 8.2; NSD2 inh: 1.9; MITF act: 1.6

How did CC(Cc1ccccc1)NC(=O)c1cc2ccccc2o1 (stereo not drawn) do in these assays?
esBAF inh: 82.1*; Wnt act: 29.2; NSD2 inh: -7.1; MITF act: 67.3; CASP6 VEID inh: 8.2; XiGFP reactiv: 0.3

How did CCNc1oc(-c2cccc3ccccc23)nc1C#N do in these assays?
esBAF inh: 59.8*; NSD2 inh: -0.9; MITF act: 42.8

Results for CC(C)(C)C(=O)Nc1ccc(C(=O)Nc2cccnc2)cc1 ?
esBAF inh: 20.8; Wnt act: 49.0*; NSD2 inh: -1.9; MITF act: 68.9

Results for C[C@](N)(Cc1ccc(O)c(O)c1)C(=O)O ?
esBAF inh: -4.1; Wnt act: -2.5; MITF act: 4.3; CASP6 VEID inh: 87.1*; XiGFP reactiv: 0.1

What do the screens show for `CC(C)(C)C1CCc2c(C(=O)N/N=C/c3cccs3)csc2C1` (stereo not drawn)?
esBAF inh: 35.4; Wnt act: 18.7; NSD2 inh: -0.9; MITF act: 124.4*; CASP6 VEID inh: -2.2

How did COc1ccc2c3c(n(C)c2c1)[C@H](CO)N(C)CC31CCN(S(=O)(=O)c2cn(C)cn2)CC1 do in these assays?
XiGFP reactiv: 0.3

What do the screens show for `CCCC(=O)N1CC2(CN(C)C2)c2c(n(C)c3cc(OC)ccc23)[C@@H]1CO`?
XiGFP reactiv: 0.3

How did Cc1ccc(N2C(=O)Cc3ccccc3C2=O)cc1 do in these assays?
esBAF inh: -4.6; Wnt act: -1.7; NSD2 inh: -5.1; MITF act: -6.7; CASP6 VEID inh: 49.7*; XiGFP reactiv: 0.3

Results for O=C(CCCOc1ccc(Cl)cc1)Nc1cccc(C(=O)O)c1 ?
esBAF inh: 1.4; Wnt act: 56.3*; NSD2 inh: 1.9; MITF act: -2.5; CASP6 VEID inh: 4.4; XiGFP reactiv: 0.1

How did O=C(Nc1ccccn1)c1ccc(C(=O)Nc2ccccn2)cc1 do in these assays?
esBAF inh: 27.7
